The results in this text go back to ChEMBL document CHEMBL1255250, “Microbicidal properties and cytocidal selectivity of rhesus macaque theta defensins” (Antimicrob Agents Chemother, 2008).

In series [1] the test system is Staphylococcus aureus. Description: Microbicidal activity against Staphylococcus aureus 502a. The series is classed as functional. In outline:
(§1)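 Log-phase organisms (1–2 × 10^6 CFU/ml) were exposed to serially diluted peptide (0.05–10.0 μg/ml final) in 10 mM PIPES, pH 7.4, with 5 mM glucose for 2 h at 37°C. Aliquots were serially diluted 1:10 to 1:10^6 in Trypticase soy or Sabouraud broth and grown 24–48 h at 37°C. MMC was the lowest concentration giving 99.9% viability loss in at least two experiments.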

The test system of series [2] is Escherichia coli. The series can be described thus: Microbicidal activity against Escherichia coli ML35. The class given is functional. The gist of the method:
as §1

Series [3] in a line: Selectivity index, ratio of MMC for Staphylococcus aureus 502a to hemolytic activity for human erythrocytes.
The test system of series [4] is Candida albicans. The series can be described thus: Microbicidal activity against Candida albicans 16820. The class given is functional. The gist of the method: as §1
Series [5] concerns Candida albicans. Description: Microbicidal activity against Candida albicans 16820 assessed as log reduction in microbial count at 10 ug/ml using PIPES buffer.
Series [6] concerns Candida albicans. Description: Microbicidal activity against Candida albicans 16820 using PIPES buffer in presence of NaCl. The class given is functional, organism-based. In outline:
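Log-phase C. albicans was incubated with peptide in 10 mM PIPES, pH 7.4, supplemented with NaCl, for 2 h at 37°C. Survivors were plated on Sabouraud dextrose agar and counted after 18–24 h at 37°C.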

Series [7] relates to Staphylococcus aureus. The series can be described thus: Microbicidal activity against Staphylococcus aureus 502a in presence of 1.2 mM Calcium ions. The series is classed as functional, organism-based.
For series [8], the system named is Staphylococcus aureus. Description: Microbicidal activity against Staphylococcus aureus 502a at 0.5 to 2 ug/ml in presence of 10% human serum. The class given is functional, organism-based. In outline: (§2)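 S. aureus was incubated with a dose series of peptide in 10 mM PIPES, pH 7.4, containing 10% normal human serum. Bacterial killing was determined by colony counting and expressed as a percentage of killing in incubations lacking serum.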

In series [9] the test system is Escherichia coli. The series can be described thus: Microbicidal activity against Escherichia coli ML35 assessed as induction of cytoplasmic membrane permeabilization at 1 ug/ml. The class given is functional, organism-based. The gist of the method:
(§3)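 Log-phase E. coli ML35 (1–2 × 10^6 CFU/ml) was incubated with peptide (0–8 μg/ml final) in 10 mM PIPES, pH 7.4, containing 3 mM ONPG. ONPG hydrolysis was followed at 405 nm for 60 min. The rate was taken as the highest kinetic slope and corrected for peptide inhibition of β-galactosidase measured cell-free.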

Series [10] has as its system Staphylococcus aureus. The series can be described thus: Microbicidal activity against Staphylococcus aureus 502a using 10 mM PIPES buffer in presence of 154 mM NaCl. The series is classed as functional, organism-based. The gist of the method: (§4)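 Log-phase S. aureus was exposed to increasing peptide concentrations for 2 h at 37°C. Buffer was 10 mM PIPES, Tris-HCl or sodium phosphate, pH 7.4, with or without 154 mM NaCl. Killing was read by colony counting.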

For series [11], the system named is Staphylococcus aureus. The series can be described thus: Microbicidal activity against Staphylococcus aureus 502a at 5 ug/ml in presence of 160 mM NaCl. The series is classed as functional, organism-based. In outline:
(§5)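 S. aureus in log phase was incubated with 5 μg/ml peptide in 10 mM PIPES, pH 7.4, containing increasing NaCl for 2 h at 37°C. Killing was determined by colony counting and expressed as a percentage of killing in buffer alone.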

Series [12] has as its system Escherichia coli. The series can be described thus: Microbicidal activity against Escherichia coli ML35 at <=8 ug/ml in presence of 10% heat-inactivated human serum. The series is classed as functional, organism-based. The gist of the method: (§6)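 Human serum was heat-inactivated at 55°C for 30 min and clarified by centrifugation. E. coli was then exposed to a dose series of peptide in 10 mM PIPES, pH 7.4, with 10% of this serum. Killing was counted as colonies and expressed relative to incubations without serum.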

Series [13] has as its system Staphylococcus aureus. The series can be described thus: Microbicidal activity against Staphylococcus aureus 502a using 10 mM Tris-HCl buffer in presence of 154 mM NaCl. The class given is functional, organism-based. The gist of the method: as §4
The subject of series [14] is Escherichia coli. Description: Microbicidal activity against Escherichia coli ML35 at 16 ug/ml in presence of 10% heat-inactivated human serum. The series is classed as functional, organism-based. In outline: as §6
The subject of series [15] is Staphylococcus aureus. Description: Microbicidal activity against Staphylococcus aureus 502a in presence of 0.8 mM Magnesium ions. The class given is functional, organism-based.
The subject of series [16] is Candida albicans. The series can be described thus: Microbicidal activity against Candida albicans 16820 in presence of 0.8 mM Magnesium ions. The series is classed as functional, organism-based. In outline:
(§7)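 Log-phase E. coli ML35 or C. albicans was incubated with increasing peptide concentrations in 10 mM PIPES, pH 7.4. The buffer contained 1.2 mM CaCl2 and 0.8 mM MgCl2, or no added divalent salts. Incubation was 2 h at 37°C, and survivors were counted as colonies.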

The nature of series [17]: Inhibition of beta-galactosidase in cell-free system assessed as inhibition of o-nitrophenyl-beta-d-galactopyranoside hydrolysis.
Series [18] concerns Staphylococcus aureus. Description: Microbicidal activity against Staphylococcus aureus 502a using 10 mM sodium phosphate buffer in presence of 154 mM NaCl. The series is classed as functional, organism-based. The gist of the method: as §4
In series [19] the test system is Candida albicans. Description: Microbicidal activity against Candida albicans 16820 in presence of 1.2 mM Calcium ions. The series is classed as functional, organism-based. In outline:
as §7

In series [20] the test system is Escherichia coli. The series can be described thus: Microbicidal activity against Escherichia coli ML35 in presence of 1.2 mM Calcium ions. The class given is functional, organism-based. In outline:
as §7

For series [21], the system named is Staphylococcus aureus. Description: Microbicidal activity against Staphylococcus aureus 502a at >= 2 ug/ml in presence of 10% human serum. The class given is functional, organism-based. The gist of the method:
as §2

Series [22] concerns Escherichia coli. The series can be described thus: Microbicidal activity against Escherichia coli ML35 in presence of 0.8 mM Magnesium ions. The class given is functional, organism-based. In outline: as §7
The target in series [23] is Beta-galactosidase (Escherichia coli) (UniProt Q8VNN2). The series can be described thus: Inhibition of Escherichia coli ML35 Beta-galactosidase assessed as inhibition of o-nitrophenyl-beta-d-galactopyranoside hydrolysis at 4 ug/ml.
Series [24] concerns Staphylococcus aureus. The series can be described thus: Microbicidal activity against Staphylococcus aureus 502a at 5 ug/ml in presence of <= 80 mM NaCl. The series is classed as functional, organism-based. The gist of the method:
as §5

Series [25] deals with Beta-galactosidase (Escherichia coli) (UniProt Q8VNN2). The series can be described thus: Inhibition of Escherichia coli ML35 beta-galactosidase assessed as inhibition of o-nitrophenyl-beta-d-galactopyranoside hydrolysis at 1 ug/ml after 60 mins. The gist of the method: as §3
Series [26] in a line: Toxicity in human Erythrocyte assessed as hemolysis at 100 ug/ml in presence of 10% serum. The series is classed as cell-based. The gist of the method:
(§8)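 Erythrocytes from EDTA-anticoagulated human donor blood were washed in PBS or PiBS containing 4 mM EDTA, then resuspended without EDTA at 2% (vol/vol). Cells were incubated with peptide (0.3–100 μg/ml final) for 1 h at 37°C, with or without 10% autologous serum. Supernatant A405 was expressed relative to 1% Nonidet P-40 lysis.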

Series [27] is described as follows: Toxicity in human Erythrocyte assessed as hemolysis at 100 ug/ml. The class given is cell-based. The gist of the method: as §8
Series [28] is described as follows: Toxicity in human Erythrocyte assessed as concentration required to achieve 3% hemolysis. The class given is cell-based.
Series [29] deals with Beta-galactosidase (Escherichia coli) (UniProt Q8VNN2). The series can be described thus: Inhibition of Escherichia coli ML35 Beta-galactosidase assessed as hydrolysis of o-nitrophenyl-beta-d-galactopyranoside at 2 ug/ml.

Molecules are shown by their SMILES. Calls of active or inactive are those of the source. The calls are words filed in the database; no cut-off is given here. Where a SMILES comes first, the peptide text is derived from it. Bridges are numbered along the chain shown (N, C = ends).

Sequence of Beta-galactosidase (Escherichia coli) (Q8VNN2 whole entry, looked up): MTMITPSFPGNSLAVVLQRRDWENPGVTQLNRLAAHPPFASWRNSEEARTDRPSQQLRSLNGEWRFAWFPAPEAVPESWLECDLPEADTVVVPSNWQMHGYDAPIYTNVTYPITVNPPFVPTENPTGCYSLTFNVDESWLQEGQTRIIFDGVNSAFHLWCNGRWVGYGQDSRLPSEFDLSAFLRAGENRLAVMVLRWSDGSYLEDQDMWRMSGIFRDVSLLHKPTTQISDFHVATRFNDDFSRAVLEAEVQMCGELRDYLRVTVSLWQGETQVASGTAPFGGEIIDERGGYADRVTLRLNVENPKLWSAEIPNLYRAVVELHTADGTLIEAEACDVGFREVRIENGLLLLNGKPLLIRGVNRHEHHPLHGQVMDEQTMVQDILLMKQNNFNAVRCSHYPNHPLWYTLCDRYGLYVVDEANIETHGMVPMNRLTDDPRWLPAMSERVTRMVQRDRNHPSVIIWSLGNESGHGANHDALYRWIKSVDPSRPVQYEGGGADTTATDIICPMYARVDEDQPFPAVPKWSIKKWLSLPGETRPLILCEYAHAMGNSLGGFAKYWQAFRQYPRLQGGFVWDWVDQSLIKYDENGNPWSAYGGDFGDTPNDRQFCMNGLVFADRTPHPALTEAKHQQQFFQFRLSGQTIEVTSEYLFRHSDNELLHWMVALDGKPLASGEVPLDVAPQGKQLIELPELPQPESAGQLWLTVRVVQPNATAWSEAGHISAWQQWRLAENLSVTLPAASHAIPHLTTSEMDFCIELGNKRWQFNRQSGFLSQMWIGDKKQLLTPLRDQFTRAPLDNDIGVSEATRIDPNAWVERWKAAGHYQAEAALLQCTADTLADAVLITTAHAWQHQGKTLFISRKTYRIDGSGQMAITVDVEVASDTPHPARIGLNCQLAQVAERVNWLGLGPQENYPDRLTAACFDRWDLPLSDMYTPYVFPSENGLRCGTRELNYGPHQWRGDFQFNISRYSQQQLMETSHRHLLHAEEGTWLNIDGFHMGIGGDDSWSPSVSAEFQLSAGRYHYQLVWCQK

On to `CC[C@H](C)[C@@H]1NC(=O)[C@@H]2CSSC[C@H](NC(=O)[C@H](CCCNC(=N)N)NC(=O)[C@@H]3CSSC[C@H](NC1=O)C(=O)N[C@@H]([C@@H](C)O)C(=O)N[C@@H](CCCNC(=N)N)C(=O)NCC(=O)N[C@@H](Cc1ccccc1)C(=O)N3)C(=O)N[C@@H](CC(C)C)C(=O)N[C@H]1CSSC[C@H](NC(=O)[C@H](C(C)C)NC(=O)CNC(=O)[C@H](CCCNC(=N)N)NC(=O)[C@H](CCCNC(=N)N)NC1=O)C(=O)N[C@@H](CCCNC(=N)N)C(=O)N2`, for which the MMC is 1 µg/mL in series [1], 2 µg/mL in series [2] and 1 µg/mL in [4]. In addition, the “Selectivity Index” value in series [3] turned out to be 5.5. Further, the FC in series [5] is greater than 3.

Consider `CC[C@H](C)[C@@H]1NC(=O)[C@@H]2CSSC[C@H](NC(=O)[C@H](CCCNC(=N)N)NC(=O)[C@@H]3CSSC[C@H](NC1=O)C(=O)N[C@@H]([C@H](C)O)C(=O)N[C@@H](CCCNC(=N)N)C(=O)NCC(=O)N[C@H](Cc1ccccc1)C(=O)N3)C(=O)N[C@@H](CC(C)C)C(=O)N[C@@H]1CSSC[C@@H](NC(=O)[C@H](C(C)C)NC(=O)CNC(=O)[C@H](CCCNC(=N)N)NC(=O)[C@H](CCCNC(=N)N)NC1=O)C(=O)N[C@@H](CCCNC(=N)N)C(=O)N2`, for which the result in [6], in [8], in [11], in [12], in series [16] and in series [19] was inactive. In addition, the result in [7], in [9], in series [10], in [13], in series [14] and in series [15] was Active. Moreover, the outcome in series [18], in series [20], in series [21], in [22] and in [24] was Active. The inhibition result is “Dose-dependent effect” in series [17] and 36% in series [23].

On to `CC(C)C[C@@H]1NC(=O)[C@@H]2CSSC[C@H](NC(=O)[C@H](CCCNC(=N)N)NC(=O)[C@@H]3CSSC[C@H](NC1=O)C(=O)N[C@@H](CCCNC(=N)N)C(=O)N[C@@H](CCCNC(=N)N)C(=O)NCC(=O)N[C@@H](C(C)C)C(=O)N3)C(=O)N[C@@H](CC(C)C)C(=O)N[C@H]1CSSC[C@H](NC(=O)[C@H](C(C)C)NC(=O)CNC(=O)[C@H](CCCNC(=N)N)NC(=O)[C@H](CCCNC(=N)N)NC1=O)C(=O)N[C@@H](CCCNC(=N)N)C(=O)N2` (cyclo(CLCRRGVCRCLCRRGVCR); disulfide 1-10, 3-8, 12-17), for which the inhibition result in [25] is “Active”. Further, the result in series [6], in [11], in [12], in series [16] and in series [19] was inactive. In addition, the result in series [7], in [9], in series [10], in series [13], in series [14] and in series [15] was Active. Further, the outcome in series [18], in [20], in [21], in series [22] and in series [24] was Active. The Activity result in series [26] is “Non-toxic”; in series [27], “Non-toxic”; in [28], 6.2 µg/mL. Further, the MMC in series [1] is 1 µg/mL; in [2], 2 µg/mL; in series [4], 1 µg/mL. Also, the inhibition result in [17] is “Dose-dependent effect”; in [23], 36%. The “Selectivity Index” value in series [3] is given as 6.2. In series [5], the FC is greater than 3.

Regarding `CC[C@H](C)[C@@H]1NC(=O)C2CSSCC(NC(=O)[C@H](CCCNC(=N)N)NC(=O)[C@@H]3CSSC[C@H](NC1=O)C(=O)N[C@@H]([C@@H](C)O)C(=O)N[C@@H](CCCNC(=N)N)C(=O)NCC(=O)N[C@@H](Cc1ccccc1)C(=O)N3)C(=O)N[C@@H]([C@@H](C)CC)C(=O)N[C@H]1CSSC[C@H](NC(=O)[C@H](Cc3ccccc3)NC(=O)CNC(=O)[C@H](CCCNC(=N)N)NC(=O)[C@H]([C@@H](C)O)NC1=O)C(=O)N[C@@H](CCCNC(=N)N)C(=O)N2` (single isomer, unassigned), the inhibition entry in series [25] is “Active”. Also, the result in series [6], in series [8], in [9], in [10], in [11] and in series [12] was inactive. Besides, the result in series [16], in [18] and in [19] was inactive. Further, the outcome in series [7], in series [14], in series [15], in [20], in [21] and in series [22] was Active. Moreover, the result in [24] was Active. Moreover, the Activity entry was “Non-toxic” in series [26], “Non-toxic” in [27] and 21 µg/mL in [28]. Moreover, the MMC in series [1] was 1.5 µg/mL; in [2] it was 2.3 µg/mL; in [4] it was 3 µg/mL. In series [29], the inhibition amounted to 78%. Besides, the “Selectivity Index” value in [3] turned out to be 14. Also, the FC in series [5] was greater than 3.

The inhibition is the percentage by which the read-out fell short of the control.
